Here are results for 27 variants from the RNAGym collection of RNA variant scans (doi:10.1101/gad.245936.114).

B1: tRNA (parent)
chain: CUCUCGGUAGCCAAGUUGGUUUAAGGCGCAAGACUUUAAUUUAUCACUACGAAAUCUUGAGAUCGGGCGUUCGACUCGCCCCCGGGAGAUUUUUUCCUCGAGCAA

Fewer inactive variants are shown than the library holds.

The series covers variants of B1. Briefly: nonsense suppression (GFP-seq) (ratio to wild type); higher = more function; SUP4oc tRNA, yeast GFP reporter sort-seq. Summed up:
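Nonsense suppression (GFPSEQ) is the median GFP/RFP ratio of each sorting bin, weighted by the variant's estimated share of cells in that bin and expressed relative to the unmutated parent tRNA. Yeast strains carried genome-integrated variants of an ochre-suppressor tRNA from a library with ~3% random mutations, plus a galactose-driven GFP ochre reporter and RFP, and were grown in raffinose/galactose medium containing 80 mg/L adenine. Cells were sorted into GFP/RFP bins, each bin was Illumina-sequenced (phred ≥30), and variants were kept only with ≥100 reads and ≥30 cells.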
Take CUCUCGGAAGCCAAGUUGGUUUAAGGCGCAAGACUUUAAUUUAUCACUACGAAAUCGUGAGAUCGGGCGUUCGACUCGCCCACGGGAGAUUUUUUCCUCGAGCAA [U8A U57G C82A]: the nonsense suppression is no more than 0.026. On to CUCUCGGAAGCCAAGUUGGUUUACGGCGCAAGACUUUAAUUUAUCACUACGAAAUCUUGAGAUCGGGCGUUCGACUCGGCCCCGGGAGAUUUUUUCCUCGAGCAA [U8A A24C C79G], for which the nonsense suppression is no more than 0.026. To CUCUCGGCAGCCAAGUUGGUUUAAGGCGCAAGACUUUAAUUUAUCACUACGAAGUCUUCAGGUCGGGCGUUCGACUCGCCCCCAGGAGAUUUUUUCCUCGAGCAA [U8C A54G G59C A62G G84A] belongs no more than 0.026; to CUCUCGGCAGCCAAGUUGGUUUAAGGCGCACGACUUUAAUUUAUCACUACGAAUUCUUGAGAUCGGGCGUUCGACUCGCCCCCGAGAAAUUUUUUCCUCGAGCAA [U8C A31C A54U G85A G88A], no more than 0.026; to CUCUCGGCAGCCAAGUUGGUUUAAGGCGCAGGACUUUAAUUUAUCACUACGAAAUCUUGAGAUCGGGCGUUCGACUCGCCCCCGGGAGAUUUUUUCCUCGAGCAA [U8C A31G], 0.0327. Take CUCUCGGAAGCCAAGUUGGUUUAAGGCGCAAAACUUUAAUUUAUCACUACGAAAUCUUGAGAUCGGGCGUUCGACUCGCCCCCGGGAGAUUUUUUCCUCGAGCAA [U8A G32A]: the nonsense suppression was no more than 0.026. With CUCUCGGAAGCCAAGUUGGUUUAAGGCGCAAGACUUUAAUUUAUCACUACGAAAUCUUGAAAUCGGGCGUUGGACUCGCCGCCGGGAGAUUUUUUCCUCGAGCAA [U8A G61A C72G C81G], the nonsense suppression is no more than 0.026. The figure for CUCUCGGCAGCCAAGUUGGUUUAAGGCGCAAGACUUUAAUUUAUCACUACGAAAUCUUGAGAUCAGGCGUUUGACUCGCCCCCGGGAGAUUUUUUCCUCGAGCAA [U8C G65A C72U] is no more than 0.026; for CUCUCGGCAGCCAAGUUGGUUUAAGGCGCAAGACUUUAAUUUAUCACUACGAACUCUUGAGAUCGGGCGUUCGACUCGCCCCCGGGAGAUUUUUUCCUCGAGCAA [U8C A54C] it is 0.0833. CUCUCGGCAGCCAAGAUGGUUUAAGGCGCCAGACUUUAAUUUAUCACUACGAACUCUUGAGAUCGGGCGUUCGACUCGCCCCCGGGAGAUUUUUUCCUCGAGCAA [U8C U16A A30C A54C]: the nonsense suppression is no more than 0.026.

With CUCUCGGCUGCCAAGUUGGUUUAAGGCGCAAGAGUUUAAUUUAUCACUACGAAAUCUUGAGAUCGGGUGUUCGACUCGCCCCCGGGAGAUUUUUUCCUCGAGCAA [U8C A9U C34G C68U], the nonsense suppression is no more than 0.026. The figure for CUCUCGGCAGCCAAGUUGGUGUAAGGCGCAAGACUUUAAUUUAUCACUACGAAAUCUUGAGAUCGGGCGUUCGACUCGCCCCCGGGAGAUUUUUUCCUCGAGCAA [U8C U21G] is 0.0903; for CUCUCGGCAGCCAAGUUGGUAUAAGGCGCAAGACUUUAAUUUAUCACUACGAAAUCUUGAGAUCGGGCGUUCGACUCGCCCCCGGGAGAUUUUUUCCUCGAGCAA [U8C U21A] it is no more than 0.026; for CUCUCGGCAGCCAAGUUGGUUUAAGGCGCAAGACGUUAAUUUAUCACUACGAAAUCUUGAGAUCGGGCGUACGACUCGCCCCCGGGAGAUUUUUUCCUCGAGCAA [U8C U35G U71A] it is no more than 0.026.

In the case of CUCUCGGAAGCCAAGGUGGUUUAAGGCGCAAGACUUUAAUUUAUCACUACGAAAUCUUGAGAUCGGGCGUUCGACUCGCCCCCGGGAGAUUUUUUCCUCGAGCAA [U8A U16G], the nonsense suppression was found to be 0.0647. The figure for CUCUCGGAAGCCAAGUUGGUUUAAGGCGCGAGGCUUUAAUUUAUCACUACGAAAUCUUGAGAUCGGGCGUUCGACUCGCCCCCGGGAGAUUUUUUCCUCGAGCAA [U8A A30G A33G] is no more than 0.026; for CUCUCGGCAGCCAAGUUGGUUUAAGGCGCAAGACUUUAAUUUAUCACUACGAAAUCUUGAGAUCGGGCGUUCGACUCGCCGCCGGGAGAUUUUUUCCUCGAGCAA [U8C C81G] it is no more than 0.026; for CUCUCGGAAGCCAAGUUGGUUUAAGCCGCAUGACUUUAAUUUAUCACUACGAAAACUUGAGAUCGGGCGUACGACUCGCCCCCGGGAGAUUUUUUCCUCGAGCAA [U8A G26C A31U U55A U71A] it is no more than 0.026. Take CUCUCGGAAGCCAAGUUGGUUUAAGGCGCAAGACUUUAAUUUAUCACUACGAAAUCUUGAGAUCGGGCGUUCGACUCGCCCCCGUGAGAUUUUUUCCUCGAGCAA [U8A G85U]: the nonsense suppression was 0.071. Consider CUCUCGGCAGCCAAGUUGGUUUAAGGCGCAAGACUUUAAUUUAUCACUACGAAAUCUUGAGAUCGGGCGUUCGACUCGCGCCCGGGAGAUUUUUUCCUCGAGCAA [U8C C80G], for which the nonsense suppression is no more than 0.026. In the case of CUCUCGGAAGCCAAGUUGGUUUAAGGGGCAAGACUUUAAUUUAUCACUACGAAGUCUUGAGAUCGGGCGUUCGACUCGUCCCCGGGAGAUUUUUUCCUCGAGCAA [U8A C27G A54G C79U], the nonsense suppression was no more than 0.026. As to CUCUCGGAAGCCAAGUUGGUUUAAGGCGCUAGACUUUAAUUUAUCACUACGAAAUCUUGAGAUCGGGCGUUCGACUCGCCCCCGGGAGAUUUUUUCCUCGAGCAA [U8A A30U], the nonsense suppression was found to be 0.0393. The figure for CUCUCGGAAGCCAAGUUGGUUUAAGGCGCGAGACUUUAAUUUAUCACUACGAAAUCUUGAGAUCGGGCGUUCGACUCGCCCCCGGGAGAUUUUUUCCUCGAGCAA [U8A A30G] is 0.0404; for CUCUCGGAAACCAAGUUGGUUUAAGGCGCAAGACUUUAAUUUAUCACUACGAAAUCUUGAGAUCAGGCGUUCGACUCGCCCCCGUGAGAUUUUUUCCUCGAGCAA [U8A G10A G65A G85U] it is no more than 0.026; for CUCUCGGAAGCCAAGUUGGUUUAAGGCGCAAGACUUUAAUUUAUCACUACGAAAUCUUGAGAUCGGCCGUGCGACUCGCCCCCGGGAGAUUUUUUCCUCGAGCAA [U8A G67C U71G] it is no more than 0.026.

On to CUCUCGGAAGCCAAGUUGGUUUGAGGCGCAAGACUUUAAUUUAUCACUACGAAAUCUUGAGAUCGGGCGUUCGACUCGCGCCCCGGAGAUUUUUUCCUCGAGCAA [U8A A23G C80G G84C], for which the nonsense suppression was no more than 0.026.

For the variant CUCUCGGAAGCCAAGUUGGUUUAACGCGCAAGACUUUAAUUUAUCACUACGAAAUCUUGAGAUCGGGCGUUCGACUCGCCCCCGGGAGAUUUUUUCCUCGAGCAA [U8A G25C], the nonsense suppression was no more than 0.026.
